ChEMBL document CHEMBL5108087, “Synthesis and biological evaluation of paeoveitol D derivatives as new melatonin receptor agonists with antidepressant activities” (RSC Med Chem, 2022)
Active and inactive are the calls of the source. No cut-off for these calls is given here.

Key:
[1] = target: T1, Melatonin receptor type 1B (Homo sapiens, UniProt P49286); assay: Agonist activity at human MT2 receptor expressed in HEK293 cells by Fluo-8 based calcium assay; assay type: functional, cell-based
T1 sequence (P49286 whole entry): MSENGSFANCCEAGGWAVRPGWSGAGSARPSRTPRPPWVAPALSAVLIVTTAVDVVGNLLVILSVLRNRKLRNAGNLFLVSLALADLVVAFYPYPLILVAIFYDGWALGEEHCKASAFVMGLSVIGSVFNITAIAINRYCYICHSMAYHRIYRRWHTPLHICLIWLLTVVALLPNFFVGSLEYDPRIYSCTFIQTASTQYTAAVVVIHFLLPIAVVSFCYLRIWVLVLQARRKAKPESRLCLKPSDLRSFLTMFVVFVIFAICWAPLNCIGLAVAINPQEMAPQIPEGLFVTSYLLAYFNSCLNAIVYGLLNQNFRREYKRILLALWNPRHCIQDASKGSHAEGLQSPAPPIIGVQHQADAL

[2] = target: Melatonin receptor type 1A (Homo sapiens, UniProt P48039); assay: Agonist activity at human MT1 receptor expressed in HEK293 cells by Fluo-8 based calcium assay; assay type: functional, cell-based
[3] = test system: HEK293T; assay: (§1) Agonist activity at human MT2 Q194A mutant receptor transfected in HEK293T cells co-transfected with tet-inducible luciferase reporter plasmid, pCDNA3.1(+)-CMV-betaArrestin2-tev plasmid and TANGO plasmid assessed as shift in concentration response curve incubated for 24 hrs by TANGO-GPCR assay based luminescence plate reader analysis relative to agomelatine; assay type: cell-based; details: filed as agonist
In short: (§2)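 293T cells transiently transfected with tet-inducible luciferase reporter, pCDNA3.1(+)-CMV-bArrestin2-tev and TANGO receptor plasmids (wild-type or point mutant). Next day plated at 20 000 cells/well on poly-L-lysine; drug added day 3. Day 4, Bright-Glo added, 20 min, then luminescence read. Concentration–response curves fitted; data mean ± SD.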

[4] = test system: Mus musculus; assay: Antidepressant activity in Kunming mouse assessed as decrease in immobility time at 20 mg/kg, po and measured after 14 days by forced swim test relative to control; assay type: functional, organism-based; details: time 14.0 day
In short: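 Male Kunming mice, 15–18 g, given the test compound orally for 14 days. Forced swim then done in a cylinder 25 cm high and 15 cm in diameter, water 10 cm deep at 25 ± 1 °C. Swim lasted 6 min and immobility over the final 4 min was video-scored against the vehicle group.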

[5] = test system: HEK293T; assay: as §1, with “N175A” for “Q194A”; assay type: cell-based; details: filed as agonist; in short: as §2

Chain of Melatonin receptor type 1A (P48039 whole entry): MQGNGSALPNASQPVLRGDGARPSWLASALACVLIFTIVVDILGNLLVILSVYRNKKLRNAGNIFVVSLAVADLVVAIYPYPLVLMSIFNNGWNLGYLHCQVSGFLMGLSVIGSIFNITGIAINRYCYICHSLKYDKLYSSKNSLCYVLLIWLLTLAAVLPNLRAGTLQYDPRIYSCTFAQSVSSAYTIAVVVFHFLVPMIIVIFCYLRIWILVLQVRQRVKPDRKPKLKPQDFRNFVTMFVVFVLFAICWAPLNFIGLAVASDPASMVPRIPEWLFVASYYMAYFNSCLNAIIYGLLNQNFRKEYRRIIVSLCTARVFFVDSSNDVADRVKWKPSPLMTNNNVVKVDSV

In the case of `COc1cc2c(CN)coc2cc1C`, the EC50 [1] is reported as 350 µM and the EC50 [2] is reported as 250 µM.

For `COc1cc2c(CO)coc2cc1C`, the EC50 [1] was 520 µM and the EC50 [2] was 700 µM.

For `COc1ccc2cccc(CCNC(C)=O)c2c1`, the Activity [3] was “Active”, the Activity [4] was “Active” and the Activity [5] was “Active”.
